Most compounds without a hit are left out; they make up all but 3.4% or so of the library.
Runt-CBFb FRET – inhibitors of human RUNX1 Runt domain binding to CBFb | Q01196+Q13951 | Cerulean-Runt/Venus-CBFb FRET ratio 530/480, 1 h | inhibition, % at 20 µM | actives 0.46% (n = 220,000) | AID 1496;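 active = inhibition over about 50% at 20 µM in the single-dose screen, limit read from the data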
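Doses: 20 µM compound in 1% DMSO | Material: Cerulean-labeled Runt domain protein | Amount: Each fluorescent fusion protein 100 nM | Schedule: Two 1 h room-temperature incubations shielded from light | Measured by: FRET fluorescence | Evaluation: Loss of energy transfer signal | Controls: Unlabeled CBFb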
PHOSPHO1 block – blocks human PHOSPHO1 phosphatase activity; Q8TCT1; recombinant PHOSPHO1, absorbance phosphatase assay; inhibition, % at 13.3 µM; actives 1.1% (n = 290,000); AID 1565; in the data active = inhibition above about 60%
Target sequence (Q8TCT1 whole entry, looked up): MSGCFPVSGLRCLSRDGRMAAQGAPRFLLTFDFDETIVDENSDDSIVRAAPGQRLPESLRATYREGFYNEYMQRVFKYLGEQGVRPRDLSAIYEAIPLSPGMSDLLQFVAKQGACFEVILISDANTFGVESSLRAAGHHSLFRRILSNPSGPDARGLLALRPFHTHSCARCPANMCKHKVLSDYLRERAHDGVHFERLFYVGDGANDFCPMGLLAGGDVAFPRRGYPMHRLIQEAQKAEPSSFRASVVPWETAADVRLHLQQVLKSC
Efa HMGR inh – E. faecalis class II HMG-CoA reductase inhibition; actives 0.41% (n = 190,000); purified E. faecalis HMGR, NADPH absorbance 340 nm kinetic; inhibition, % at 10 µM;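 active = inhibition above a set limit, the median over all tested compounds plus 3 SD, cut at about 9.5% in these data; inconclusive = no clear call, values can overlap the other calls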;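 also: enzyme runs in reverse so mevalonate oxidation gives rising NADPH absorbance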
Runt-SMMHC FRET – blocks binding of human RUNX1 Runt domain to CBFb-SMMHC. Cerulean-Runt/Venus-CBFb-SMMHC FRET ratio 530/480, 1 h. actives 0.74% (n = 220,000). inhibition, % at 20 µM;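 active = mean inhibition across duplicate retests at 20 µM reaching about 50%, limit read from the data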;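 also: inhibitors lower the FRET ratio by blocking Runt binding to CBFb-SMMHC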
Wee1 degr inh – blocks degradation of human Wee1 kinase; P30291; HeLa Luc-Wee1K328M stability, luciferase luminescence; 100% = proteasome inhibitor MG132 effect; reporter increase, % at 5 µM; actives 1.2% (n = 220,000); AID 1321;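 active = activation above the mean of all tested compounds plus 3 SD, set per screening run, cut at about 8.8% in these data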;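 also: cells exposed to compound for 20 h before luminescence read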
RanGTP-Impb inh – inhibitors of RanGTP-importin-beta interaction, primary screen, biochemical, FRET, CFP-Ran, YFP-importin-beta, homogeneous; cell-free CFP-Ran/YFP-importin-beta FRET ratio; inhibition, % (test concentration not listed); actives 1.1% (n = 300,000);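 active = more than half of the replicate wells show a fall in the fluorescence ratio signal beyond about 16%, limit read from the data, passing the limit was not always enough; inconclusive = exactly half of the replicate wells pass the set limit; inactive = fewer than half of replicates pass the limit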
Numbers stand for hits; i = inactive; ? = inconclusive; nt = no result shown.

SMILES	Runt-CBFb FRET	PHOSPHO1 block	Efa HMGR inh	Runt-SMMHC FRET	Wee1 degr inh	RanGTP-Impb inh
CCCCn1c(N)c(C(=O)NCc2cccs2)c2nc3ccccc3nc21	nt	i	i	76	i	68
CCCOC(=O)c1c(N)n(Cc2cccs2)c2nc3ccccc3nc12	i	i	i	108	i	?
COc1cc(N2C(=O)CC(=O)NC2=O)cc(OC)c1OC	nt	i	nt	nt	nt	i
CCOC(=O)c1c(C)n(Cc2ccccc2)c2ccc(OCC(O)CNC(C)(C)C)cc12 (centres undefined)	nt	i	nt	nt	nt	i
COc1ccc(OCC#CCN2CCNCC2)cc1	nt	i	nt	nt	nt	i
Cc1ccc(-n2c(O)c(/C=C/C=Nc3ccccc3)c(=O)[nH]c2=O)cc1	i	i	i	66	i	68
O=C(c1ccc(CS(=O)(=O)c2ccccc2)o1)N1CCC2(CC1)OCCO2	i	i	i	i	i	i
O=C(c1ccc(Cl)cc1)N1CCC2(CC1)OCCO2	nt	nt	nt	nt	nt	i
COc1cc2nc(CN3CC=C(c4ccccc4)CC3)[nH]c(=O)c2cc1OC	nt	nt	nt	nt	nt	i
CCOC(=O)c1c(NC(=O)c2c(N)n(CCCOC)c3nc4ccccc4nc23)sc2c1CCCC2	69	i	i	101	i	i
O=c1[nH]c(=O)n(-c2ccccc2)c(O)c1/C=C/C=Nc1ccccc1	i	i	i	60	i	58
COc1ccc(-c2cc(=O)c3c(OC)c(OC)c(OC)cc3o2)cc1	i	i	i	i	9.3	i
COc1ccccc1CC(=O)N1CCN(CCc2ccccc2)CC1	nt	i	nt	nt	nt	i
Cc1ccc(N/N=C/c2c(O)n(-c3ccccc3)c(=O)[nH]c2=O)cc1	i	i	i	i	i	i
O=C1NC(=O)N(c2cccc(Cl)c2)C(=O)/C1=C\c1ccc(Sc2nc3ccccc3[nH]2)o1	i	i	i	i	11	i
O=C1NC(=O)N(c2ccccc2F)C(=O)/C1=C/c1ccc(Sc2nc3ccccc3[nH]2)o1	i	i	i	i	i	nt
C=CCn1c(O)c(/C=C/C=Nc2ccccc2)c(=O)[nH]c1=O	i	i	i	77	i	29
CC1CN(C(=O)CCC(=O)N2CCC3(CC2)OCCO3)c2cc(Cl)ccc2O1 (centres undefined)	nt	i	nt	nt	nt	i
S=C(c1ccc(Cl)cc1)N1CCOCC1	i	62	i	i	i	i
Nc1c(C(=O)NCCCc2ccccc2)c2nc3ccccc3nc2n1Cc1cccs1	i	i	i	i	i	66
O=C(O)c1cccc2c1NC(C(=O)O)C1CC(Sc3ccccc3[N+](=O)[O-])C(Cl)C21 (centres undefined)	i	62	i	i	i	nt
COc1ccc2c(c1)c(C(=O)CN1CCC3(CC1)OCCO3)c(C)n2Cc1ccccc1	i	i	i	i	i	i
CCOc1cccc(CNCCc2c(C)[nH]c3ccc(OC(F)(F)F)cc23)c1O	nt	i	nt	nt	nt	i
O=C1NC(=O)[C@]2(Cc3ccccc3N3CCN(c4ccccc4)CC32)C(=O)N1Cc1ccccc1 (some centres undefined)	i	72	i	i	i	i
CCN1CCN(C(=O)Cc2ccccc2OC)CC1	i	i	14	i	i	i
SMILES	Runt-CBFb FRET	PHOSPHO1 block	Efa HMGR inh	Runt-SMMHC FRET	Wee1 degr inh	RanGTP-Impb inh
CN(C)c1ccc(NC(=O)CN2C(=O)CN=C(c3ccccc3)c3cc(Cl)ccc32)cc1	i	60	i	i	i	i
CCc1ccccc1NC(=O)CNC1CCCCC1	i	i	i	i	i	i
CC(C)Cn1cc(C(=O)N2CCC3(CC2)OCCO3)c2c3ccccc3n(C)c2c1=O	i	i	i	i	i	i
CCCCCn1c(N)c(C(=O)NCc2cccs2)c2nc3ccccc3nc21	i	i	i	i	i	56
Cc1ccc2ccccc2c1NC(=O)CNC1CCCCC1	nt	i	i	i	10	?
CC1CCC(NC(=O)CNC(=S)N2CC3CC(C2)c2cccc(=O)n2C3)CC1 (centres undefined)	nt	i	nt	nt	nt	i
CCOCCCn1c(N)c(C(=O)Nc2sc3c(c2C(=O)OC)CCCC3)c2nc3ccccc3nc21	i	i	i	137	i	i
[N-]=[N+]=NCCN1CCC(O)CCC1=O (centres undefined)	nt	i	nt	nt	nt	i
CC(=O)N1CN2CN(C(C)=O)CC(C(=O)c3ccc([N+](=O)[O-])cc3)(C2)C1	i	i	i	i	i	i
O=c1[nH]c(=O)n(C2CCCCC2)c(O)c1/C=C/C=Nc1ccccc1	i	i	nt	81	i	61
c1ccc([C@@H]2CO2)cc1	nt	nt	nt	nt	nt	i
CCn1c(O)c(N=Nc2ccc(S(=O)(=O)N3CCOCC3)cc2)c(=O)n(CC)c1=S	i	i	nt	i	i	i
COc1ccc(CC(C)NCCC(c2ccccc2)c2ccccc2)cc1 (centres undefined)	nt	nt	nt	nt	nt	i
Cc1c2cnn(CC(=O)N3CCC4(CC3)OCCO4)c(=O)c2c(C)n1Cc1ccccc1F	i	i	12	i	i	i
CN1C(=O)NC(=O)[C@]2(Cc3ccccc3N3CCN(c4ccccc4)CC32)C1=O (some centres undefined)	i	65	i	i	i	i
Cc1ccc(/C=C2/Sc3ccc(C(=O)N4CCC5(CC4)OCCO5)cc3NC2=O)cc1	nt	i	nt	nt	nt	i
Nc1cc2nc3ccccc3nc2cc1N	i	60	nt	i	i	i
CN(C)C(Cc1ccccc1)C(=O)c1cccs1 (centres undefined)	i	i	i	i	i	nt
CCOc1cccc(OCC)c2c(C)[n+](CC3CCCO3)c(C)c1-2 (centres undefined)	i	95	i	i	i	i
CC(=O)c1ccc2c(c1)C1C(Cl)C(Sc3ccccc3[N+](=O)[O-])CC1C(C(=O)O)N2 (centres undefined)	i	i	i	i	i	nt
NS(=O)(=O)c1ccc(N=Cc2c(O)n(-c3ccccc3)c(=O)[nH]c2=O)cc1	i	i	i	i	i	i
Cn1ccnc1P(=S)(c1nccn1C)N1CCOCC1	i	76	i	i	i	i
Cc1ccc(N2C(=O)NC(=O)C3(Cc4ccccc4N4CCCC43)C2=O)cc1 (centres undefined)	i	i	i	i	i	20
COc1ccc(-n2c(O)c(/C=C/C=Nc3ccccc3)c(=O)[nH]c2=O)cc1	i	i	i	51	i	20
NC1=NC(=O)C(c2ccccc2)O1 (centres undefined)	i	i	i	i	10	nt
CCC(=O)N1CC(=O)Nc2ccc(F)cc2C1c1ccc(F)cc1 (centres undefined)	nt	i	nt	nt	nt	i
Cc1ccc(-n2c(O)c(/C=N/c3ncc(Br)cc3Br)c(=O)[nH]c2=O)cc1	i	i	10.0	i	i	i
O=P(Nc1cccc(F)c1)(Oc1ccccc1F)Oc1ccccc1F	i	i	nt	i	i	i
COc1ccc(-n2c(O)c(/C(C)=N/Nc3ccccc3)c(=O)[nH]c2=O)cc1	i	i	nt	i	i	i

From PubChem
